In ChEMBL document CHEMBL1141664, “Design and evaluation of anacardic acid derivatives as anticavity agents” (2008):
Values after ≈ are worked out from the molar mass of the structure shown. Active and inactive are the calls of the source. The rule behind the calls is not given here.

How the values were obtained:
[1] = system: Streptococcus mutans; test: Antibacterial activity against Streptococcus mutans ATCC 25175 after 2 days by twofold broth dilution method; type: functional; conditions: ATCC 25175, 48 h
Procedure, shortened: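 Freeze-dried S. mutans grown stationary 2 days at 37 °C in 3.7% BHI broth, then used as inoculum. Compounds serially 2-fold diluted in DMF and added to BHI broth, with solubility limiting the top concentration. MIC is the lowest concentration giving complete inhibition of visible growth after 2 days at 37 °C. At least triplicate on separate occasions.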

[2] = system: Escherichia coli; test: Antibacterial activity against Escherichia coli ATCC 9637 up to 200 ug/ml after 2 days by twofold broth dilution method; type: functional, organism-based
Procedure, shortened: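 Twofold serial broth dilution run in NYG broth (0.8% nutrient broth, 0.5% yeast extract, 0.1% glucose). MIC is the lowest concentration fully inhibiting visible growth.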

[3] = system: Cutibacterium acnes; test: Antibacterial activity against Propionibacterium acnes ATCC 11827; type: functional
[4] = system: Streptococcus mutans; test: Antibacterial activity against Streptococcus mutans ATCC 25175 after 2 days by twofold broth dilution method in presence of anethole; type: functional; conditions: ATCC 25175, 48 h

| SMILES | MIC [1] | MIC [3] | MBC [1] | Activity [2] | MBC [4] |
| --- | --- | --- | --- | --- | --- |
| C=CC/C=C\C/C=C\CCCCCCCc1cccc(OC(C)=O)c1C(=O)O |  |  |  | inactive |  |
| O=C(O)c1c(O)cccc1CCc1cc(O)c(O)cc1O | 200 µg/mL (≈ 689 µM) |  |  | inactive |  |
| CCCCCCCCCCCCCCCc1cccc(O)c1C(=O)O [ANACARDIC ACID] | > 800 µg/mL | 0.78 µg/mL (≈ 2.24 µM) |  | inactive |  |
| CCCCCCCCCOC(=O)c1ccccc1O |  |  |  | inactive |  |
| O=C(O)c1c(O)cccc1CCc1cc(O)ccc1O | 200 µg/mL (≈ 729 µM) |  |  | inactive |  |
| O=C(O)c1c(O)cccc1CCc1ccccc1 | 50 µg/mL (≈ 206 µM) |  |  | inactive |  |
| O=C(O)c1c(O)cccc1CCc1ccc(O)cc1 | 100 µg/mL (≈ 387 µM) |  |  | inactive |  |
| O=C(O)c1c(O)cccc1CCc1ccc(O)cc1O | > 200 µg/mL |  |  | inactive |  |
| CCCCCCOC(=O)c1ccccc1O |  |  |  | inactive |  |
| C/C=C/c1ccc(OC)cc1 |  |  |  | inactive |  |
| C=CC/C=C\C/C=C\CCCCCCCc1cccc(O)c1C(=O)OC |  |  |  | inactive |  |
| O=C(O)c1c(O)cccc1CCc1ccc(O)c(O)c1 | 200 µg/mL (≈ 729 µM) |  |  | inactive |  |

The remaining compounds from weak to strong by MIC [1], led by results:

| MIC [1] | MIC [3] | SMILES | MBC [1] | Activity [2] | MBC [4] |
| --- | --- | --- | --- | --- | --- |
| 25 µg/mL (≈ 113 µM) |  | O=C(O)c1c(O)cccc1CC1CCCC1 |  | inactive |  |
| 25 µg/mL (≈ 107 µM) |  | O=C(O)c1c(O)cccc1CC1CCCCC1 |  | inactive |  |
| 12.5 µg/mL (≈ 52.9 µM) |  | CCCCC(C)Cc1cccc(O)c1C(=O)O (stereo unspecified) |  | inactive |  |
| 6.25 µg/mL (≈ 23.1 µM) |  | O=C(O)c1c(O)cccc1CCCCc1ccccc1 |  | inactive |  |
| 6.25 µg/mL (≈ 23.8 µM) |  | O=C(O)c1c(O)cccc1CC1CCCCCCC1 |  | inactive |  |
| 6.25 µg/mL (≈ 18 µM) |  | CCCCCC/C=C\CCCCCCCc1cccc(O)c1C(=O)O [GINGKOLIC ACID] | 6.25 µg/mL (≈ 18 µM) | inactive |  |
| 3.13 µg/mL (≈ 9.09 µM) |  | CCC/C=C\C/C=C\CCCCCCCc1cccc(O)c1C(=O)O | 3.13 µg/mL (≈ 9.09 µM) | inactive |  |
| 3.13 µg/mL (≈ 11.8 µM) |  | CCCCCC(CC)Cc1cccc(O)c1C(=O)O (stereo unspecified) |  | inactive |  |
| 3.13 µg/mL (≈ 12.6 µM) |  | O=C(O)c1c(O)cccc1CCC1CCCCC1 |  | inactive |  |
| 1.56 µg/mL (≈ 5.09 µM) |  | CCCCCCCCCCCCc1cccc(O)c1C(=O)O | 6.25 µg/mL (≈ 20.4 µM) | inactive |  |
| 1.56 µg/mL (≈ 4.9 µM) |  | O=C(O)c1c(O)cccc1CC1CCCCCCCCCCC1 |  | inactive |  |
| 1.56 µg/mL (≈ 4.56 µM) |  | C=CC/C=C\C/C=C\CCCCCCCc1cccc(O)c1C(=O)O [ANACARDIC ACID] | 6.25 µg/mL (≈ 18.2 µM) | inactive | 0.78 µg/mL |
| 0.78 µg/mL (≈ 2.67 µM) |  | CC(C)CCCC(C)CCCc1cccc(O)c1C(=O)O (stereo unspecified) |  | inactive |  |
